These results are taken from ChEMBL document CHEMBL1147555, “2,3-diarylpyran-4-ones: a new series of selective cyclooxygenase-2 inhibitors” (Bioorg Med Chem Lett, 2004).

The structures appear in SMILES notation. Some results are limits rather than exact numbers.

A word on the inhibition: it is the percentage by which the read-out fell short of the control. In general, IC50 refers to the point on the concentration scale where inhibition reaches its midpoint. Read a low IC50 as greater potency. By inhibition in vivo is commonly meant the drop in the measured response relative to a control, in per cent. Read a high inhibition in vivo as a response far below the control. The term Tmax denotes the time from dosing to the highest level. One may read the half-life as the time needed for the level to fall by half in the phase considered. Broadly, the Cmax is the highest concentration seen after dosing.

Data set [1] concerns the target T1, Prostaglandin G/H synthase 1 (Mus musculus) (UniProt P22437).
T1 sequence (whole entry): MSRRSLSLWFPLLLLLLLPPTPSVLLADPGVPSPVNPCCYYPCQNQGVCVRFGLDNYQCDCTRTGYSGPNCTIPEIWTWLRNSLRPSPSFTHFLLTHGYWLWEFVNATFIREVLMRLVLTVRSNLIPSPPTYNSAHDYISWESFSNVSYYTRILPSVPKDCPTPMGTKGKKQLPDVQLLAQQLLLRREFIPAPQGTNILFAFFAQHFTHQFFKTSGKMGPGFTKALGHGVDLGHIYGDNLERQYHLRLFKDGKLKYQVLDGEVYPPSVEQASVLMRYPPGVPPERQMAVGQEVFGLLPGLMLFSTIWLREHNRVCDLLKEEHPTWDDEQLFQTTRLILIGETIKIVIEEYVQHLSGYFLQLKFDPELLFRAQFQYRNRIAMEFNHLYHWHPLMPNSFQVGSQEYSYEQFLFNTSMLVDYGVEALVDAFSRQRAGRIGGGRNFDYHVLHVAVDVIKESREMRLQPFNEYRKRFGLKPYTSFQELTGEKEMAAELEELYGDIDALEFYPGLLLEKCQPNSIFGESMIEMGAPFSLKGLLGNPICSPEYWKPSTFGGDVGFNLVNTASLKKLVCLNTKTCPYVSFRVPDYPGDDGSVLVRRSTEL
Nature of the data set: In vitro percentage inhibitory activity against prostaglandin G/H synthase 1 from freshly harvested mouse peritoneal macrophages at 10 ug/mL.

The target in data set [2] is T2, Prostaglandin G/H synthase 2 (Mus musculus, UniProt Q05769).
T2 sequence (Q05769 whole entry): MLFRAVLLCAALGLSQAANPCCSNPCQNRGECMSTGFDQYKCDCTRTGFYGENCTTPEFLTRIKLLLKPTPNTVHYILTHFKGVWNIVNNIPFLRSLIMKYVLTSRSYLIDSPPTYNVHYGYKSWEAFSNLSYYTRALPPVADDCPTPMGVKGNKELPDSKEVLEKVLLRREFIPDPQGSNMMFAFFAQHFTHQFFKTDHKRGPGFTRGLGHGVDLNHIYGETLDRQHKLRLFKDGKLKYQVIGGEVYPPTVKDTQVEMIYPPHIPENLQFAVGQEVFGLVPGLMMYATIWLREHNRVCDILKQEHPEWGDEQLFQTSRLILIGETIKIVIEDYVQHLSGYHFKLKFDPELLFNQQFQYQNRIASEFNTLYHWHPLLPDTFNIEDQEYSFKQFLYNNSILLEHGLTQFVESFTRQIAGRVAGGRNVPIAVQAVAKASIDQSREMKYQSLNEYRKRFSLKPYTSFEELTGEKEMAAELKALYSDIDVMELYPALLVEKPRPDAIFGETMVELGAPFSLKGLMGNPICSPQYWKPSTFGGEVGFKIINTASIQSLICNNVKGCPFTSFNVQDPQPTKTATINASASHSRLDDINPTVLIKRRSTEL
Nature of the data set: In vitro inhibitory activity against Prostaglandin G/H synthase 2 from freshly harvested mouse peritoneal macrophages; Not active.

In data set [3] the test system is Rattus norvegicus. Nature of the data set: Inhibitory effect of compound on carrageenan-induced rat paw edema administered p.o. at 10 mg/kg. In kind it is functional. Particulars: route oral. In a few lines:
(§1)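 Compound given orally; paw swelling measured and expressed as percent inhibition, five animals per group.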
A general note: Carrageenan injected into the paw causes an acute inflammation.

Data set [4] has as its system Rattus norvegicus. Nature of the data set: Inhibitory effect of compound on carrageenan-induced rat paw edema administered p.o. at 3 mg/kg. In kind it is functional. Particulars: route oral. In outline:
as §1

Data set [5] addresses T2, Prostaglandin G/H synthase 2. Nature of the data set: Inhibitory activity against Prostaglandin G/H synthase 2 from freshly harvested mouse peritoneal macrophages.
Data set [6] is described as follows: Time of maximum plasma concentration in rat. In kind it is ADME, organism-based.
Data set [7] can be described thus: Plasma half-life in rat. The class given is ADME, organism-based.
Data set [8] is described as follows: Maximum plasma concentration in rat. The class given is ADME, organism-based.
The target of data set [9] is T3, Prostaglandin G/H synthase 2 (Mus musculus) (UniProt Q05769).
T3 sequence (whole entry): T2 sequence (Q05769 whole entry)
Nature of the data set: In vitro percentage inhibition of Prostaglandin G/H synthase 2 from freshly harvested mouse peritoneal macrophages at 10 ug/ml.

`CS(=O)(=O)c1ccc(-c2occ(Cl)c(=O)c2-c2cccc(-c3ccccc3)c2)cc1`: in data set [1], the inhibition is < 5%. Besides, the IC50 result in [2] is reported as “Not Active”.

As for `CS(=O)(=O)c1ccc(-c2occ(Cl)c(=O)c2-c2ccc(F)cc2)cc1`, in [1], the inhibition is < 5%. This compound also yielded an inhibition in vivo at 10 mg/kg in the data set on Rattus norvegicus [3] of 33%. In the data set with Rattus norvegicus [4], this compound showed an inhibition in vivo at 3 mg/kg of 20%.

The compound `CS(=O)(=O)c1ccc(-c2oc3ccccc3c(=O)c2-c2cccnc2)cc1` yielded an inhibition in vivo at 10 mg/kg in the data set on Rattus norvegicus [3] of 25%.

For `CS(=O)(=O)c1ccc(-c2occ(Cl)c(=O)c2-c2ccccc2)cc1`, half-maximal inhibition in data set [5] (IC50) required 1.08 µM. Moreover, the inhibition in [1] was < 5%.

As to `COc1ccc(-c2c(-c3ccc(S(C)(=O)=O)cc3)occ(Cl)c2=O)cc1`, inhibition in data set [5] was half-maximal at 6.86 µM (IC50). In data set [1], the inhibition was < 5%.

In [5], `CS(=O)(=O)c1ccc(-c2occ(Cl)c(=O)c2-c2ccc(-c3ccccc3)c(F)c2)cc1` had an IC50 of 0.0879 µM. Besides, the inhibition in [1] is 70%.

For `CS(=O)(=O)c1ccc(-c2occ(Cl)c(=O)c2-c2ccc(OCc3ccccc3)cc2)cc1`, the inhibition in [1] is < 5%. Further, the IC50 result in [2] was “Not Active”.

On to `CS(=O)(=O)c1ccc(-c2occ(Cl)c(=O)c2-c2ccsc2)cc1`, for which the IC50 in [5] is 0.736 µM. The inhibition in data set [1] is < 5%. Moreover, in the data set on Rattus norvegicus [3], the inhibition in vivo at 10 mg/kg was found to be 13%.

For `Cc1ccc(-c2cc(C(F)(F)F)nn2-c2ccc(S(N)(=O)=O)cc2)cc1` [CELECOXIB], in the data set with Rattus norvegicus [3], the inhibition in vivo at 10 mg/kg was 42%. Moreover, 3 mg/kg produced 29% inhibition in vivo in the data set with Rattus norvegicus [4].

For `CS(=O)(=O)c1ccc(-c2occ(Cl)c(=O)c2-c2cccc(F)c2)cc1`, in data set [5], half-maximal inhibition (IC50) was put at 1.43 µM. Moreover, in data set [1], the inhibition is < 5%.

Compound `CS(=O)(=O)c1ccc(-c2occ(Cl)c(=O)c2-c2ccc(F)c(F)c2)cc1` gave an IC50 in data set [5] of 1.23 µM. Moreover, the Tmax in data set [6] was 4 h. In addition, the half-life in [7] is 3.7 h. Moreover, the inhibition in data set [1] amounted to 20%. For the same compound, the inhibition in vivo at 10 mg/kg in the data set on Rattus norvegicus [3] was 37%. The Cmax in [8] worked out at 5100 ng/mL. For the same compound, the inhibition in vivo at 3 mg/kg in the data set on Rattus norvegicus [4] stood at 10%.

As for `CS(=O)(=O)c1ccc(-c2occ(Cl)c(=O)c2-c2ccccc2F)cc1`, the IC50 in data set [5] was 6.31 µM. In [1], this compound gave an inhibition of 19%.

In the case of `CS(=O)(=O)c1ccc(-c2occ(Cl)c(=O)c2-c2ccc(F)cc2F)cc1`, half-maximal inhibition in [5] (IC50) was put at 1.39 µM. In data set [1], this compound returned an inhibition of 6%. Also, the inhibition in vivo at 3 mg/kg in the data set on Rattus norvegicus [4] came out at 20%.

Turning to `CS(=O)(=O)c1ccc(-c2occ(Cl)c(=O)c2-c2cc(F)cc(F)c2)cc1`, in data set [5], 2.34 µM corresponded to half-maximal inhibition (IC50). Besides, the inhibition in [1] was < 5%.

In data set [1], `CS(=O)(=O)c1ccc(-c2occ(Cl)c(=O)c2-c2ccc(O)cc2)cc1` yielded an inhibition of 17%. In data set [2], the concentration for half-maximal inhibition (IC50) result is reported as “Not Active”.

`COc1ccc2c(c1)c(CC(=O)O)c(C)n2C(=O)c1ccc(Cl)cc1` [INDOMETHACIN] had an inhibition in vivo at 10 mg/kg with Rattus norvegicus [3] of 42%.

Turning to `CS(=O)(=O)c1ccc(-c2occ(Cl)c(=O)c2-c2cccnc2)cc1`, the IC50 in data set [5] was 7.05 µM. Besides, the inhibition in [1] was < 5%.

With `Cc1ccc(-c2c(-c3ccc(S(C)(=O)=O)cc3)occ(Cl)c2=O)cc1`, the midpoint of inhibition in data set [5], the IC50, lay at 1.76 µM. In data set [1], the inhibition is < 5%.

In [5], `CCc1ccc(-c2c(-c3ccc(S(C)(=O)=O)cc3)occ(Cl)c2=O)cc1` showed an IC50 of 0.72 µM. The inhibition in data set [1] was 14%. 10 mg/kg produced 4% inhibition in vivo in the data set on Rattus norvegicus [3].

`CS(=O)(=O)c1ccc(-c2occ(Cl)c(=S)c2-c2ccc(F)cc2)cc1` gave an IC50 in [5] of 0.836 µM. Also, the inhibition in data set [1] is < 5%.

For the compound `CS(=O)(=O)c1ccc(-c2occ(Cl)c(=O)c2-c2cccs2)cc1`, the inhibition in data set [1] was < 5%; in data set [9] it was 9%.

On to `CS(=O)(=O)c1ccc(-c2occ(Cl)c(=O)c2-c2ccc(Cl)cc2)cc1`, for which the inhibition in data set [1] is < 5%.

Regarding `CS(=O)(=O)c1ccc(-c2occ(Cl)c(=O)c2-c2cccc(Cl)c2)cc1`, the IC50 in data set [5] was 1.42 µM. The inhibition in data set [1] was < 5%.

Regarding `CS(=O)(=O)c1ccc(-c2occc(=O)c2-c2ccc(F)cc2)cc1`, in data set [5], the half-inhibitory concentration (IC50) is 2.24 µM. Moreover, the inhibition in [1] was < 5%.

In data set [5], `CS(=O)(=O)c1ccc(-c2occ(Cl)c(=O)c2-c2ccc(-c3ccccc3)cc2)cc1` gave an IC50 of 0.0916 µM. This compound also came in with an inhibition in data set [1] of 68%. This compound gave an inhibition in vivo at 10 mg/kg in the data set with Rattus norvegicus [3] of 21%.
